Activity calls are given as the source filed them. The calls are words filed in the database; no cut-off is given here.
How the values were obtained:
CCRF-CEM [1] = experiment: Induction of apoptosis in human CCRF-CEM cells assessed as late apoptotic cells at 5 time IC50 incubated for 24 hrs by Annexin V and propidium iodide staining based flow cytometry analysis (reference value: 0.5%); type: functional
HCT-116 = experiment: Cytotoxicity against human HCT-116 cells assessed as reduction in cell viability incubated for 72 hrs by MTS assay; type: functional, cell-based; conditions: HCT-116, 72 h
[2] = Stability in human plasma assessed as compound remaining measured 30 mins by RF-MS analysis; type: ADME, cell-free; conditions: read-out: Stability
Method in brief: (§1)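 Compounds incubated in human plasma in vitro for up to 2 h. Percent remaining sampled at 15, 30, 60 and 120 min. Run in triplicate.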

[3] = Metabolic stability in human liver microsomes assessed as compound remaining at measured at 30 mins in presence of NADPH by RF-MS analysis; type: ADME, Microsome; conditions: read-out: Stability
Method in brief: (§2)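 Human liver microsomes with NADPH cofactor to assess phase I oxidation. Compound remaining sampled at 15, 30 and 60 min; intrinsic clearance derived and categorized. Run in triplicate.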

[4] = Apparent permeability of the compound across apical to basolateral side in MDCK-MDR1 cells assessed as compound recovery at 10 uM incubated for 1 hr by RF-MS analysis; type: ADME, cell-based, Canis lupus familiaris; conditions: dog, read-out: Activity
Method in brief: (§3)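 Caco-2 and MDCK-MDR1 monolayers; transport measured in both directions, apical→basolateral and basolateral→apical. Efflux ratio taken from the two directions; ER > 2 counted as active efflux. Compound recovery reported. Cell-based permeability runs done in duplicate.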

CCRF-CEM [5] = experiment: Induction of apoptosis in human CCRF-CEM cells assessed as viable cells at 5 time IC50 incubated for 24 hrs by Annexin V and propidium iodide staining based flow cytometry analysis (reference value: 98%); type: functional
[6] = Apparent permeability of the compound across apical to basolateral side in human Caco-2 cells assessed as compound recovery; type: ADME, cell-based; conditions: read-out: Activity; method in brief: as §3
[7] = Metabolic stability in human liver microsomes assessed as compound remaining at measured at 60 mins in presence of NADPH by RF-MS analysis; type: ADME, Microsome; conditions: read-out: Stability; method in brief: as §2
CCRF-CEM [8] = experiment: Induction of apoptosis in human CCRF-CEM cells assessed as late apoptotic cells at 1 time IC50 incubated for 24 hrs by Annexin V and propidium iodide staining based flow cytometry analysis (reference value: 0.5%); type: functional
[9] = Efflux ratio of apparent permeability across basolateral to apical side over apical to basolateral side in MDCK-MDR1 cells; type: ADME, cell-based, Canis lupus familiaris; conditions: dog; method in brief: as §3
CCRF-CEM [10] = experiment: Induction of apoptosis in human CCRF-CEM cells assessed as early apoptotic cells at 5 time IC50 incubated for 24 hrs by Annexin V and propidium iodide staining based flow cytometry analysis (reference value: 1.4%); type: functional
[11] = Apparent permeability of the compound in human Caco-2 cells; type: ADME, cell-based; method in brief: as §3
A549 = experiment: Cytotoxicity against human A549 cells assessed as reduction in cell viability incubated for 72 hrs by MTS assay; type: functional, cell-based; conditions: A549, 72 h
CEM-DNR = experiment: Cytotoxicity against human CEM-DNR cells assessed as reduction in cell viability incubated for 72 hrs by MTS assay; type: functional, cell-based
CCRF-CEM [12] = experiment: Induction of apoptosis in human CCRF-CEM cells assessed as early apoptotic cells at 1 time IC50 incubated for 24 hrs by Annexin V and propidium iodide staining based flow cytometry analysis (reference value: 1.4%); type: functional
CCRF-CEM [13] = experiment: Cytotoxicity against human CCRF-CEM cells assessed as reduction in cell viability incubated for 72 hrs by MTS assay; type: functional, cell-based
[14] = Cytotoxicity against human K562-Tax cells assessed as reduction in cell viability incubated for 72 hrs by MTS assay; type: functional, cell-based
[15] = Stability in human plasma assessed as compound remaining measured 15 mins by RF-MS analysis; type: ADME, cell-free; conditions: read-out: Stability; method in brief: as §1
[16] = Stability in human plasma assessed as compound remaining measured 120 mins by RF-MS analysis; type: ADME, cell-free; conditions: read-out: Stability; method in brief: as §1
[17] = Efflux ratio of apparent permeability across basolateral to apical side over apical to basolateral side in human Caco-2 cells; type: ADME, cell-based; method in brief: as §3
[18] = Cytotoxicity against human MRC5 cells assessed as reduction in cell viability incubated for 72 hrs by MTS assay; type: toxicity, cell-based
HCT 116 TP53(-/-) = experiment: Cytotoxicity against human HCT116-p53-null cells assessed as reduction in cell viability incubated for 72 hrs by MTS assay; type: functional, cell-based
[19] = Cytotoxicity against human BJ cells assessed as reduction in cell viability incubated for 72 hrs by MTS assay; type: toxicity, cell-based
[20] = Metabolic stability in human liver microsomes assessed as compound remaining at measured at 15 mins in presence of NADPH by RF-MS analysis; type: ADME, Microsome; conditions: read-out: Stability; method in brief: as §2
CCRF-CEM [21] = experiment: Induction of apoptosis in human CCRF-CEM cells assessed as necrotic cells at 5 time IC50 incubated for 24 hrs by Annexin V and propidium iodide staining based flow cytometry analysis (reference value: 0.; type: functional
[22] = Plasma protein binding in human assessed as fraction bound at 10 uM by rapid equilibrium dialysis based RF-MS analysis; type: ADME, cell-free; conditions: read-out: PPB (converted)
Method in brief: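 Human plasma protein binding measured by equilibrium dialysis and reported as percent fraction bound. Run in triplicate.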

CCRF-CEM [23] = experiment: Induction of apoptosis in human CCRF-CEM cells assessed as necrotic cells at 1 time IC50 incubated for 24 hrs by Annexin V and propidium iodide staining based flow cytometry analysis (reference value: 0.1%); type: functional
CCRF-CEM [24] = experiment: Induction of apoptosis in human CCRF-CEM cells assessed as reduction in Bcl-2 expression at 5 time of IC50 incubated for 24 hrs by Western blot analysis; type: functional, cell-based
Method in brief: (§4)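 Lysate 20 µg protein per lane on SDS-PAGE, transferred to nitrocellulose, blocked in 5% BSA/TBS-Tween. Probed overnight at 4 °C with anti-caspase-3, Bcl-2, Bcl-XL, β-actin, then HRP secondary 1 h. ECL chemiluminescence detection.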

K562 = experiment: Cytotoxicity against human K562 cells assessed as reduction in cell viability incubated for 72 hrs by MTS assay; type: functional, cell-based; conditions: K562, 72 h
[25] = Apparent permeability of the compound in MDCK-MDR1 cells at 10 uM incubated for 1 hr by RF-MS analysis; type: ADME, cell-based, Canis lupus familiaris; conditions: dog; method in brief: as §3
CCRF-CEM [26] = experiment: Induction of apoptosis in human CCRF-CEM cells assessed as reduction in Bcl-XL expression at 5 time of IC50 incubated for 24 hrs by Western blot analysis; type: functional, cell-based; method in brief: as §4
U2OS = experiment: Cytotoxicity against human U2OS cells assessed as reduction in cell viability incubated for 72 hrs by MTS assay; type: functional, cell-based
CCRF-CEM [27] = experiment: Induction of apoptosis in human CCRF-CEM cells assessed as reduction in caspase-3 expression at 5 time of IC50 incubated for 24 hrs by Western blot analysis; type: functional, cell-based; method in brief: as §4
[28] = Stability in human plasma assessed as compound remaining measured 60 mins by RF-MS analysis; type: ADME, cell-free; conditions: read-out: Stability; method in brief: as §1
CCRF-CEM [29] = experiment: Induction of mitochondrial membrane potential loss in human CCRF-CEM cells assessed as cells with depolarized mitochondria (P2 gate) by measuring green fluorescence intensity at 1 time IC50 incubated for 24 hrs by JC-1 staining based flow cytometry (reference value: 2.1%)
CCRF-CEM [30] = experiment: Induction of apoptosis in human CCRF-CEM cells assessed as viable cells at 1 time IC50 incubated for 24 hrs by Annexin V and propidium iodide staining based flow cytometry analysis (reference value: 98%); type: functional
CCRF-CEM [31] = experiment: Induction of mitochondrial membrane potential loss in human CCRF-CEM cells assessed as cells with depolarized mitochondria (P2 gate) by measuring green fluorescence intensity at 5 time IC50 incubated for 24 hrs by JC-1 staining based flow cytometry (reference value: 2.1%)
CCRF-CEM [32] = experiment: Antiproliferative activity against human CCRF-CEM cells assessed as reduction cell population at 1 time of IC50 by BrdU incorporation assay; type: functional, cell-based
Method in brief: (§5)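 Mitotic fraction scored with the pH3 Ser10 marker and DNA synthesis with BrdU incorporation. For transcription, cells received a short BrU pulse after the 24 h pre-incubation. Read by flow cytometry against untreated cells.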

CCRF-CEM [33] = experiment: Antiproliferative activity against human CCRF-CEM cells assessed as inhibition of RNA synthesis at 5 time of IC50 by BrdU incorporation assay; type: functional, cell-based; conditions: in the assay text read “BrU incorporation assay” for “BrdU incorporation assay”; method in brief: as §5
CCRF-CEM [34] = experiment: Antimitotic activity against human CCRF-CEM cells assessed as decrease in cell division at 5 times of IC50; type: functional, cell-based; method in brief: as §5

In the case of `C[C@H]1[C@H](C)CC[C@]2(C(=O)O)CC[C@]3(C)C(=CC[C@@H]4[C@@]5(C)CC6=C(C7C(=O)N(c8ccccc8)C(=O)C7C=C6C(F)(F)F)C(C)(C)[C@@H]5CC[C@]43C)[C@H]12` (stereo partly specified), the Activity (CCRF-CEM [1]) is reported as 6.9%, the IC50 (HCT-116) is reported as 13 µM and the remaining at 0.5 h [2] is reported as 99.6%. For the same molecule, the remaining at 0.5 h [3] was 64%, the recovery at 1 h, 10 µM [4] was 60.5% and the Activity (CCRF-CEM [5]) was 82.2%. The recovery [6] was 69.2%, the remaining at 1 h [7] was 45% and the Activity (CCRF-CEM [8]) was 2.8%. For the same molecule, the efflux ratio [9] was 8.17, the Activity (CCRF-CEM [10]) was 10.9% and the Papp [11] was 0.12 ×10⁻⁶ cm/s. The IC50 (A549) was 18 µM, the IC50 (CEM-DNR) was over 50 µM and the Activity (CCRF-CEM [12]) was 3.6%. It also gave an IC50 (CCRF-CEM [13]) of 4.3 µM, an IC50 [14] of 23 µM and a remaining at 0.25 h [15] of 102%. For the same molecule, the remaining at 2 h [16] was 94.2%, the efflux ratio [17] was 41.8 and the IC50 at 72 h [18] was over 50 µM. The IC50 (HCT 116 TP53(-/-)) was 12 µM, the IC50 at 72 h [19] was 10 µM and the remaining at 0.25 h [20] was 82%. The Activity (CCRF-CEM [21]) was 0%, the fraction unbound at 10 µM [22] was 0.292 and the Activity (CCRF-CEM [23]) was 0%. For the same molecule, the Activity (CCRF-CEM [24]) was “Active”, the IC50 (K562) was 21 µM and the Papp at 1 h, 10 µM [25] was 0.33 ×10⁻⁶ cm/s. The Activity (CCRF-CEM [26]) was “Active”, the IC50 (U2OS) was 19 µM and the Activity (CCRF-CEM [27]) was “Active”. The remaining at 1 h [28] was 102%, the Activity (CCRF-CEM [29]) was 0.6% and the Activity (CCRF-CEM [30]) was 93.6%. It also gave an Activity (CCRF-CEM [31]) of 11.8%.
With `CC(C)[C@@H]1CC[C@]2(C(=O)O)CC[C@]3(C)[C@H](CC[C@@H]4[C@@]5(C)CC6=C(C7C(=O)N(c8ccccc8)C(=O)C7C=C6C(F)(F)F)C(C)(C)[C@@H]5CC[C@]43C)[C@@H]12` (stereo partly specified) the Activity (CCRF-CEM [1]) was 4.5%, the IC50 (HCT-116) was 29 µM and the remaining at 0.5 h [2] was 102%. It also gave a remaining at 0.5 h [3] of 92%, a recovery at 1 h, 10 µM [4] of 86% and an Activity (CCRF-CEM [5]) of 90.3%. The recovery [6] was 84.2%, the remaining at 1 h [7] was 56% and the Activity (CCRF-CEM [8]) was 2.9%. For the same molecule, the efflux ratio [9] was 71.8, the Activity (CCRF-CEM [10]) was 5.2% and the Papp [11] was 0.09 ×10⁻⁶ cm/s. For the same molecule, the Activity (CCRF-CEM [32]) was “Active”, the IC50 (A549) was 18 µM and the IC50 (CEM-DNR) was over 50 µM. The Activity (CCRF-CEM [12]) was 4.7%, the IC50 (CCRF-CEM [13]) was 4.5 µM and the IC50 [14] was over 50 µM. The remaining at 0.25 h [15] was 99.2%, the remaining at 2 h [16] was 89% and the efflux ratio [17] was 63.5. The IC50 at 72 h [18] was 28 µM, the Activity (CCRF-CEM [33]) was “Active” and the IC50 (HCT 116 TP53(-/-)) was 28 µM. For the same molecule, the IC50 at 72 h [19] was 25 µM, the remaining at 0.25 h [20] was 92% and the Activity (CCRF-CEM [21]) was 0%. The fraction unbound at 10 µM [22] was 0.403, the Activity (CCRF-CEM [23]) was 0% and the Activity (CCRF-CEM [24]) was “Active”. For the same molecule, the Activity (CCRF-CEM [34]) was “inactive”, the IC50 (K562) was 30 µM and the Papp at 1 h, 10 µM [25] was 0.05 ×10⁻⁶ cm/s. The Activity (CCRF-CEM [26]) was “Active”, the IC50 (U2OS) was 4.8 µM and the remaining at 1 h [28] was 96.7%. For the same molecule, the Activity (CCRF-CEM [29]) was 2.2%, the Activity (CCRF-CEM [30]) was 92.4% and the Activity (CCRF-CEM [31]) was 6.7%.

Source: ChEMBL document CHEMBL5512642, “Novel triterpenoid pyrones, phthalimides and phthalates are selectively cytotoxic in CCRF-CEM cancer cells - Synthesis, potency, and mitochondrial mechanism of action” (Eur J Med Chem, 2024)
